# Measurements collected from several papers.
# Compare with care: the assays were run in different laboratories.
# Effect on: cell growth or viability
SMILES,cell line,test,conditions,IC50
N#Cc1ccc(-c2cc(CNc3cccc4cccnc34)on2)cc1,K562,MTS,72 h,11.1 µM
CC(=O)c1ccc2cc(S(=O)(=O)Nc3ccccc3Cl)ccc2c1,MDCK,neutral red,48 h,12.7 µM
COC[C@H](NC(=O)c1ccn(S(C)(=O)=O)c1)C(=O)Nc1nc(-c2cccc(N3C[C@@H](C)O[C@@H](C)C3)n2)cs1,VCaP,ATP luminescence,7 days,0.0265 µM
COc1ccc2c(c1)C(=O)C(=O)N2CCn1ncc2c(=O)[nH]cnc21,BALB/3T3 clone A31,SRB,72 h,21.7 µg/mL
Cc1ccc(S(=O)(=O)n2cc(/C=N/NC(=O)c3ccccc3C)c3ccccc32)cc1,MCF-10A,MTT,48 h,> 50 µM
O=C1C(=O)N(CCn2ncc3c(=O)[nH]cnc32)c2ccc(Cl)cc21,BALB/3T3 clone A31,SRB,72 h,11.4 µg/mL
CC(C)[C@@H]1NC(=O)[C@H](Cc2c[nH]cn2)NC1=O,NCI-H446,SRB,,> 15 µM
NC(=O)c1cnc(NCCc2ccc(O)c(Cl)c2)nc1NCc1ccccc1,JHH7,CCK-8,48 h,1.29 µM
Cc1ccc(S(=O)(=O)n2cc(/C=N/NC(=O)c3cccnc3)c3ccccc32)cc1,MCF-10A,MTT,48 h,> 50 µM
O=C1C(=O)N(CCn2ncc3c(=O)[nH]cnc32)c2ccc(F)cc21,BALB/3T3 clone A31,SRB,72 h,19.6 µg/mL
CN1CCC(NC2CCc3[nH]c4c(C(N)=O)ccc(-c5ccccc5Cl)c4c3C2)CC1 (stereo not shown),NCI-H446,,96 h,0.00802 µM
O=C1C(=O)N(CCn2ncc3c(=O)[nH]cnc32)c2ccccc21,BALB/3T3 clone A31,SRB,72 h,23.1 µg/mL
COc1ccc(NS(=O)(=O)c2ccc3cc(C(C)=O)ccc3c2)cc1,MDCK,neutral red,48 h,18.2 µM
C/C(=C\C(=O)N[C@H](C(=O)N1CCC[C@H]1C(=O)N(c1ccccc1)c1ccc(I)cc1)C(C)(C)C)c1ccc(OP(=O)(O)O)cc1,JHH7,CCK-8,,7.19 µM
CC(=O)O[C@@]12CO[C@@H]1C[C@H](O)[C@@]1(C)C(=O)[C@H](O)C3=C(C)[C@@H](OC(=O)[C@H](O)[C@@H](NC(=O)OC(C)(C)C)c4ccccc4)C[C@@](O)([C@@H](OC(=O)c4ccccc4)[C@H]21)C3(C)C,MCF-10A,MTT,48 h,> 100 µM
NC(=S)N/N=C1\C(=O)N(CCn2ncc3c(=O)[nH]cnc32)c2ccc(Cl)cc21,BALB/3T3 clone A31,SRB,72 h,14.3 µg/mL
Cc1ccc(S(=O)(=O)n2cc(/C=N/NC(=O)c3ccc(Br)cc3)c3ccccc32)cc1,MCF-10A,MTT,48 h,> 50 µM
CC(=O)c1ccc2cc(S(=O)(=O)Nc3ccc(F)cc3)ccc2c1,MDCK,neutral red,48 h,93.4 µM
CCCCC(=O)Nc1ccc(-c2ccc3ncn(CCC)c(=O)c3c2)cn1,human PBMC,CCK-8,72 h,> 10 µM
Cc1ncsc1-c1ccc(CNC(=O)[C@@H]2C[C@@H](O)CN2C(=O)[C@@H](NC(=O)C2(F)CC2)C(C)(C)C)c(OCCOc2ccc(CN3CCN(c4cc(-c5ccccc5O)nnc4N)CC3)cc2)c1,VCaP,ATP luminescence,7 days,0.0246 µM
CC(=O)c1ccc2cc(S(=O)(=O)Nc3ccccc3C)ccc2c1,MDCK,neutral red,48 h,21.8 µM
Cc1ccc(S(=O)(=O)n2cc(/C=N/NC(=O)c3ccccc3)c3ccccc32)cc1,MCF-10A,MTT,48 h,> 50 µM
COc1cc([C@@H]2c3cc4c(cc3[C@@H](O[C@@H]3O[C@@H]5CO[C@@H](C)O[C@H]5[C@H](O)[C@H]3O)[C@H]3COC(=O)[C@H]23)OCO4)cc(OC)c1O,K562,MTS,72 h,0.03 µM
COc1cccc2c1C(=O)c1c(O)c3c(c(O)c1C2=O)C[C@@](O)(C(=O)CO)C[C@@H]3O[C@H]1C[C@H](N)[C@H](O)[C@H](C)O1,NCI-H446,SRB,,0.8 µM
Nc1ccn([C@@H]2O[C@H](CO)[C@@H](O)C2(F)F)c(=O)n1,4T1,MTT,24 h,5.78 µg/mL
CCOC(=O)c1c(C)nc2ccc(-c3ccc(F)cc3F)cc2c1O,MCF-10A,MTT,48 h,≥ 100 µM
CC(C)=CCc1ncc(/C=C2\NC(=O)[C@H](C(C)C)NC2=O)[nH]1,NCI-H446,SRB,,> 15 µM
Cc1ccc(S(=O)(=O)n2cc(/C=N/NC(=O)c3ccc([N+](=O)[O-])cc3)c3ccccc32)cc1,MCF-10A,MTT,48 h,> 50 µM
FC(F)(F)c1ccc(-c2cc(COc3cc(C(F)(F)F)nc4ccccc34)on2)cc1,K562,MTS,72 h,> 100 µM
CC(=O)c1ccc2cc(S(=O)(=O)Nc3ccccc3)ccc2c1,MDCK,neutral red,48 h,90.9 µM
Cc1ccc(S(=O)(=O)n2cc(/C=N/NC(=O)c3ccco3)c3ccccc32)cc1,MCF-10A,MTT,48 h,> 50 µM
